ChEMBL document CHEMBL4219224, “Structure based drug design and in vitro metabolism study: Discovery of N-(4-methylthiophenyl)-N,2-dimethyl-cyclopenta[d]pyrimidine as a potent microtubule targeting agent” (Bioorg Med Chem, 2018)

Assays:
UACC-62 = assay: Growth inhibition of human UACC62 cells incubated for 48 hrs by sulforhodamine B assay; type: functional; settings: UACC-62, 48 h
HCC 2998 = assay: Growth inhibition of human HCC2998 cells incubated for 48 hrs by sulforhodamine B assay; type: functional; settings: HCC 2998, 48 h
HT-29 = assay: Growth inhibition of human HT-29 cells incubated for 48 hrs by sulforhodamine B assay; type: functional; settings: HT-29, 48 h
SN12C = assay: Growth inhibition of human SN12C cells incubated for 48 hrs by sulforhodamine B assay; type: functional
LOX IMVI = assay: Growth inhibition of human LOXIMVI cells incubated for 48 hrs by sulforhodamine B assay; type: functional
OVCAR-8 = assay: Growth inhibition of human OVCAR8 cells incubated for 48 hrs by sulforhodamine B assay; type: functional; settings: OVCAR-8, 48 h
NCI-H460 = assay: Growth inhibition of human NCI-H460 cells incubated for 48 hrs by sulforhodamine B assay; type: functional; settings: NCI-H460, 48 h
MDA-MB-435 (human) = assay: Antiproliferative activity against human MDA-MB-435 cells by SRB assay
SR = assay: Growth inhibition of human SR cells incubated for 48 hrs by sulforhodamine B assay; type: functional
HeLa [1] = assay: Antiproliferative activity against human HeLa cells by SRB assay; type: functional, cell-based
NCI-H226 = assay: Growth inhibition of human NCI-H226 cells incubated for 48 hrs by sulforhodamine B assay; type: functional; settings: NCI-H226, 48 h
Bos taurus = organism: Bos taurus; assay: Inhibition of [3H]colchicine binding to bovine brain tubulin at 1 uM measured after 10 mins by scintillation counting method relative to control
How it was run: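 Reactions of 0.1 mL held 1.0 μM bovine brain tubulin, 5.0 μM [3H]colchicine, inhibitor at 1.0 or 5.0 μM, colchicine-binding stabilizing components and 5% DMSO, assembled on ice with tubulin added last. Incubated 10 min at 37 °C, stopped with ice water, filtered through DEAE-cellulose filters. Bound radiolabel counted by scintillation.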

[2] = Retention time of the compound in human liver microsomes at 20 uM by LC-MS/MS analysis; type: ADME, microsome
How it was run: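 Human liver microsomes (both genders; 1.0 mg/mL) in 100 mM PBS pH 7.4 with 3 mM MgCl2 and 10 mM NADPH, preincubated at 37 °C. Reaction started with compound at 20 μM final (from DMSO stock); propranolol 5 μM as control. Aliquots at 0 and 60 min quenched in ice-cold ACN. Analysed by LC/MS/MS on a C18 column, 5–75% B gradient over 30 min, ESI.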

OVCAR-3 = assay: Growth inhibition of human OVCAR3 cells incubated for 48 hrs by sulforhodamine B assay; type: functional; settings: OVCAR-3, 48 h
MDA-MB-468 = assay: Growth inhibition of human MDA-MB-468 cells incubated for 48 hrs by sulforhodamine B assay; type: functional; settings: MDA-MB-468, 48 h
HeLa [3] = assay: Antiproliferative activity against human HeLa cells expressing wild type beta3 tubulin by SRB assay; type: functional, cell-based
NCI-H322M = assay: Growth inhibition of human NCI-H322M cells incubated for 48 hrs by sulforhodamine B assay; type: functional
KM12 = assay: Growth inhibition of human KM12 cells incubated for 48 hrs by sulforhodamine B assay; type: functional; settings: KM12, 48 h
NCI/ADR-RES = assay: Growth inhibition of human NCI/ADR-RES cells incubated for 48 hrs by sulforhodamine B assay; type: functional
HOP-62 = assay: Growth inhibition of human HOP62 cells incubated for 48 hrs by sulforhodamine B assay; type: functional; settings: HOP-62, 48 h
HeLa [4] = assay: Resistance index, ratio of IC50 for human HeLa cells expressing wild type beta3 tubulin to IC50 for human HeLa cells; type: functional
How it was run: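 Antiproliferative IC50 by SRB assay (cellular protein) in each isogenic pair: SK-OV-3 parental versus Pgp-expressing, and parental HeLa versus wild-type βIII-tubulin-expressing HeLa. Rr is the IC50 ratio of the modified line to the parental line. At least three independent experiments, each in triplicate, mean ± SD.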

RXF 393 = assay: Growth inhibition of human RXF393 cells incubated for 48 hrs by sulforhodamine B assay; type: functional; settings: RXF 393, 48 h
CAKI-1 = assay: Growth inhibition of human Caki1 cells incubated for 48 hrs by sulforhodamine B assay; type: functional; settings: CAKI-1, 48 h
SNB-19 = assay: Growth inhibition of human SNB19 cells incubated for 48 hrs by sulforhodamine B assay; type: functional; settings: SNB-19, 48 h
SF-539 = assay: Growth inhibition of human SF539 cells incubated for 48 hrs by sulforhodamine B assay; type: functional; settings: SF-539, 48 h
M14 = assay: Growth inhibition of human M14 cells incubated for 48 hrs by sulforhodamine B assay; type: functional; settings: M14, 48 h
SNB-75 = assay: Growth inhibition of human SNB75 cells incubated for 48 hrs by sulforhodamine B assay; type: functional; settings: SNB-75, 48 h
SW-620 = assay: Growth inhibition of human SW620 cells incubated for 48 hrs by sulforhodamine B assay; type: functional; settings: SW-620, 48 h
Hs-578T = assay: Growth inhibition of human Hs578T cells incubated for 48 hrs by sulforhodamine B assay; type: functional

CSc1ccc(N(C)c2nc(C)nc3c2CCC3)cc1
7 nM: IC50 (HeLa [1])
> 10000 nM: GI50 (NCI-H322M)
17.4 min: Retention_time [2]
5.3 nM: IC50 (HeLa [3])
< 10 nM: GI50 (UACC-62) | GI50 (HCC 2998) | GI50 (HT-29) | GI50 (SN12C) | GI50 (LOX IMVI) | GI50 (OVCAR-8) | GI50 (NCI-H460) | GI50 (SR) | GI50 (NCI-H226) | GI50 (OVCAR-3) | GI50 (MDA-MB-468) | GI50 (KM12) | GI50 (NCI/ADR-RES) | GI50 (HOP-62) | GI50 (RXF 393) | GI50 (CAKI-1) | GI50 (SNB-19) | GI50 (SF-539) | GI50 (M14) | GI50 (SNB-75) | GI50 (SW-620) | GI50 (Hs-578T)
0.8: Ratio IC50 (HeLa [4])
4.6 nM: IC50 (MDA-MB-435 (human))
74%: inhibition (Bos taurus)
